# Measurements reported in ChEMBL document CHEMBL1833966, “Synthesis and evaluation of quinazolin-4-ones as hypoxia-inducible factor-1α inhibitors” (Bioorg Med Chem Lett, 2011).
# Active and inactive are the calls of the source. The rule behind the calls is not given here.
# Biological target: T1, Hypoxia-inducible factor 1-alpha (Homo sapiens, UniProt Q16665)
# Assay: Inhibition of hypoxia-induced HIF1alpha activation in human ME180 cells by HRE3-Bla-[…] reporter gene assay
# Assay type: cell-based, ME-180
# Settings: me-180
# In short: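 HRE-bla ME-180 reporter cells, 2500 per well, given compound by pin transfer (261-fold dilution), then held 17 h at 37 °C under 1% oxygen. LiveBLAzer B/G FRET β-lactamase substrate added, 2.5 h at room temperature; fluorescence read at 405 nm excitation, 460 and 530 nm emission. IC50 is the mean of three independent experiments.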
# Target sequence in this assay (Q16665 whole entry): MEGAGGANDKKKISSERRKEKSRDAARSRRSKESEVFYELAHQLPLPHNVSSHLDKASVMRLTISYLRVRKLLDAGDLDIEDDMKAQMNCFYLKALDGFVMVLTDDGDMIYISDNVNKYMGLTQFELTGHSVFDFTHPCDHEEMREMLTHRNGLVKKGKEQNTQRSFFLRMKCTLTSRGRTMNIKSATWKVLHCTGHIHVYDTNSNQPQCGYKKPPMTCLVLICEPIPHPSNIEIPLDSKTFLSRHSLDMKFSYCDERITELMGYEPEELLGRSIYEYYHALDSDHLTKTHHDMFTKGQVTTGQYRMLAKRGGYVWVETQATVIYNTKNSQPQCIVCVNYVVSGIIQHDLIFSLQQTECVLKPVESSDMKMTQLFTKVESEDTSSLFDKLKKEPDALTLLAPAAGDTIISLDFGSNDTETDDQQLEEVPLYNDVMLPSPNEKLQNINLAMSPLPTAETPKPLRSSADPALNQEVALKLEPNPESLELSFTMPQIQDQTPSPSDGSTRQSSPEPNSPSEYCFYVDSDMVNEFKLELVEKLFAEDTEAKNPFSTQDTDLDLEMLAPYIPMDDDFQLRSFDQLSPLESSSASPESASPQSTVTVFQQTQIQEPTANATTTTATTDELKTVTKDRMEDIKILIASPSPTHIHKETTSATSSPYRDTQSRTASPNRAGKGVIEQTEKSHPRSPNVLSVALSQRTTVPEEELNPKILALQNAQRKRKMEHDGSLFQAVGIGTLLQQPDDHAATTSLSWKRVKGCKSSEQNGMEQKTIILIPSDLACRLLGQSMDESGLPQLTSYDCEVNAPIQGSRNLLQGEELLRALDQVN
row,SMILES,IC50
1,CCOc1ccccc1-n1c(CN2CCCCC2)nc2ccccc2c1=O,Not Active
2,CCOc1ccccc1-n1c(CN2CCN(C(=O)c3ccco3)CC2)nc2cc(OC)c(OC)cc2c1=O,Not Active
3,CC(C)(C)c1ccccc1-n1c(CN2CCN(C(=O)c3ccco3)CC2)nc2ccccc2c1=O,Not Active
4,O=C(c1ccco1)N1CCN(Cc2nc3ccccc3c(=O)n2-c2ccccc2F)CC1,Not Active
5,O=C(c1ccco1)N1CCN(Cc2nc3ccccc3c(=O)n2-c2ccccc2[N+](=O)[O-])CC1,Not Active
6,Cc1ccccc1-n1c(CN2CCN(C(=O)c3ccco3)CC2)nc2ccccc2c1=O,Not Active
7,CCOc1ccccc1-n1c(CN2CCN(C(=O)c3ccco3)CC2)nc2ccc(I)cc2c1=O,Not Active
8,O=C(c1ccco1)N1CCN(Cc2nc3ccccc3c(=O)n2-c2ccccc2Oc2ccccc2)CC1,Not Active
9,O=C(c1ccco1)N1CCN(Cc2nc3ccccc3c(=O)n2-c2ccc(F)cc2)CC1,Not Active
10,O=C(c1ccco1)N1CCN(Cc2nc3ccccc3c(=O)n2-c2ccccc2Cl)CC1,Not Active
11,O=C(c1ccco1)N1CCN(Cc2nc3ccccc3c(=O)n2-c2ccccc2)CC1,Not Active
12,O=C(c1ccco1)N1CCN(Cc2nc3ccccc3c(=O)n2-c2ccccc2OCc2ccccc2)CC1,Not Active
13,O=C(c1ccco1)N1CCN(Cc2nc3ccccc3c(=O)n2-c2ccccc2C(F)(F)F)CC1,Not Active
14,COc1ccc(-n2c(CN3CCNCC3)nc3ccccc3c2=O)cc1,Not Active
15,CCOc1ccccc1-n1c(CN2CCN(C(=O)c3ccco3)CC2)nc2cccc(OC)c2c1=O,Not Active

# Same assay, conditions: read-out: IC50
row,SMILES,IC50 [µM]
1,CCOC(=O)N1CCN(Cc2nc3ccccc3c(=O)n2-c2ccccc2OCC)CC1,9.4
2,COc1ccccc1-n1c(CN2CCN(C(=O)c3ccco3)CC2)nc2ccccc2c1=O,3.3
3,COc1ccc([N+](=O)[O-])cc1-n1c(CN2CCNCC2)nc2ccccc2c1=O,4.2
4,CCOc1ccccc1-n1c(CN2CCNCC2)nc2ccccc2c1=O,0.09
5,CCOc1ccccc1-n1c(CN2CCN(C(=O)c3ccccc3)CC2)nc2ccccc2c1=O,1.7
6,CCOc1ccccc1-n1c(CC2CCN(C(=O)c3ccco3)CC2)nc2ccccc2c1=O,27.6
7,CCOc1ccccc1-n1c(CN2CCN(C(C)=O)CC2)nc2ccccc2c1=O,0.47
8,CCOc1ccccc1-n1c(CN2CCCNCC2)nc2ccccc2c1=O,0.16
9,CCOc1ccccc1-n1c(CN2CCN(C(=O)c3ccco3)CC2)nc2cccc(C)c2c1=O,1.2
10,COc1ccc(C(F)(F)F)cc1-n1c(CN2CCNCC2)nc2ccccc2c1=O,0.2
11,CCOc1ccccc1-n1c(CN2CCN(Cc3ccccc3)CC2)nc2ccccc2c1=O,27.5
12,CCOc1ccccc1-n1c(CN2CCOCC2)nc2ccccc2c1=O,27.6
13,CCOc1ccccc1-n1c(CN2CCN(C(=O)c3ccco3)CC2)nc2ccccc2c1=O,0.43
14,CCOc1ccccc1-n1c(CN2CCN(C)CC2)nc2ccccc2c1=O,0.81
15,CC(C)COc1ccccc1-n1c(CN2CCNCC2)nc2ccccc2c1=O,6.2
16,CCSc1ccccc1-n1c(CN2CCNCC2)nc2ccccc2c1=O,3.5
17,O=c1c2ccccc2nc(CN2CCNCC2)n1-c1ccccc1OCc1ccccc1,22.9
18,CCNc1ccccc1-n1c(CN2CCNCC2)nc2ccccc2c1=O,4.1

# System: ME-180
# Assay: Inhibition of hypoxia-induced HIF1alpha protein accumulation in human HRE-bla-ME180 cells at 1 uM after 17 hrs by Western blot analysis
# Assay type: functional, cell-based
# Settings: not given
# In short: (§1)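 HRE-bla ME-180 cells, 1 × 10^6 per well, cultured 6 h, then exposed 17 h to compound in DMSO at 1% oxygen; DMSO under normal atmosphere as negative control. Lysis on ice with protease inhibitor, centrifugation, 25 ug protein on 10% Tris-Glycine SDS-PAGE, PVDF transfer. Blotted with anti-HIF-1α (1:250), β-actin (1:5000) loading control, HRP secondary, luminol detection.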
row,SMILES,inhibition
1,CCOc1ccccc1-n1c(CN2CCNCC2)nc2ccccc2c1=O,Active
2,CCOc1ccccc1-n1c(CN2CCOCC2)nc2ccccc2c1=O,inactive

# System: ME-180
# Assay: Inhibition of hypoxia-induced HIF1alpha protein accumulation in human HRE-bla-ME180 cells at 10 uM after 17 hrs by Western blot analysis
# Assay type: functional, cell-based
# Settings: not given
# In short: as §1
row,SMILES,inhibition
1,CCOc1ccccc1-n1c(CN2CCOCC2)nc2ccccc2c1=O,Active

# Biological target: T1, Hypoxia-inducible factor 1-alpha
# Assay: Ratio of NCGC00056044 IC50 to compound IC50 for hypoxia-induced HIF1alpha activation in human ME180 cells by HRE3-Bla-[…] reporter gene assay
# Assay type: cell-based
# Settings: ME-180
# Target sequence in this assay (Q16665 whole entry, looked up): as the sequence (Q16665 whole entry) above
row,SMILES,Ratio IC50
1,CCOc1ccccc1-n1c(CN2CCNCC2)nc2ccccc2c1=O,5
